Entries after “also recorded” stand apart in the source; their conditions may differ. Where no end group is shown, it is not given here.
B1: QRH*-Cy5.5 (peptide)
peptide: QRHKPREGGGSK(Cy5.5)-NH2

Legend:
[1] = tested on: EGFR in HT29 cells (siCL vs siEGFR); assay: siRNA knockdown of EGFR, confocal microscopy of peptide binding; type: cell-based, human; conditions: for intensity siCL vs siEGFR (in words): HT29, confocal; for binding/intensity in HT29 knockdown cells (siEGFR) / binding to control HT29 cells (siCL): confocal; for binding/intensity in HT29 knockdown cells (siEGFR): EGFR-targeting siRNA; for binding to control HT29 cells (siCL): nontargeting siRNA
Outline: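 HT29 cells, with penicillin–streptomycin omitted, transfected using DharmaFECT with EGFR-targeting or nontargeting pool siRNA. Cells incubated with Cy5.5-labeled test and control peptides, then fixed in 4% PFA or methanol. Stained with mouse anti-EGFR (1:1000) overnight at 4 °C, then AF488 goat anti-mouse (1:500) 1 h at RT. Mounted with DAPI; confocal imaging with 63× oil objective.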

[2] = tested on: HT29 cells; assay: confocal fluorescence microscopy of peptide binding, HT29; type: cell-based, human; conditions: 5 μM peptide, 3 min at RT; HT29 high EGFR expression
Outline: (§1)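 HT29 cells kept in McCoy's medium; SW480 and SW620 cells in DMEM. All with 10% FBS and 1% penicillin–streptomycin at 37 °C, 5% CO2. ~10^3 cells grown on coverslips to ~80% confluence, washed in PBS and incubated with 5 μM Cy5.5-labeled test or control peptide for 3 min at RT. Cells washed, fixed in 4% PFA for 5 min and mounted with DAPI; confocal imaging with 63× oil objective. Intensities quantified from five cells in two independent images.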

[3] = tested on: SW480 cells; assay: confocal fluorescence microscopy of peptide binding, SW480; type: cell-based, human; conditions: 5 μM peptide, 3 min at RT; SW480 medium EGFR expression
Outline: as §1

[4] = tested on: SW620 cells; assay: confocal fluorescence microscopy of peptide binding, SW620; type: cell-based, human; conditions: 5 μM peptide, 3 min at RT; SW620 low EGFR expression
Outline: as §1

[5] = tested on: spontaneous colonic adenomas in CPC;Apc mice; assay: in vivo near-infrared fluorescence endoscopy of colon in CPC; set-up: species or system mouse; conditions: for T/B ratio (log2), flat lesions / T/B ratio (log2), polyps: mean±s.d., n=15; for target-to-background ratio, flat lesions / target-to-background ratio, polyps: 1.5 ml, 5 min incubation; for target-to-background ratio, flat lesions: flat lesions n=15, 5 mice; for target-to-background ratio, polyps: polyps n=15, 5 mice
Outline: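 CPC;Apc mice (Cdx2-Cre, floxed Apc allele), n=5, aged 7–10 months, under 2–4% isoflurane in oxygen by nose cone. Colon rinsed with water under white light. Cy5.5-labeled peptides (100 μM) delivered topically through the endoscope channel and left 5 min, then unbound peptide rinsed off. Imaging with small-animal NIR fluorescence endoscope; lesions excised for H&E. T/B ratios log-transformed; fold-change taken as anti-log of difference.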

[6] = fluorescence spectra of Cy5.5-labeled peptides; type: physicochemical; conditions: 10 μM in PBS, λex=671 nm
[7] = tested on: EGFR phosphorylation, Akt and Erk1/2 phosphorylation in HT29 cells; assay: effect of peptide on cell signaling, western blot; type: cell-based, human; conditions: 5 and 100 μM, 10, 20 and 120 min
Outline: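 HT29 cells held in serum-free medium for 16 h, then exposed to Cy5.5-labeled peptide at 5 or 100 μM for 10, 20 or 120 min. EGF at 100 ng/ml for the same times served as reference. Cells lysed in RIPA with protease inhibitors, followed by SDS gel electrophoresis, PVDF transfer and chemiluminescent immunoblotting. Probes: EGFR, phospho-EGFR, AKT, phospho-AKT (S473), ERK1/2, phospho-ERK1/2 and tubulin.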

[8] = tested on: human colonic dysplasia; assay: binding of peptide and antibody to human colonic specimens, confocal microscopy
Outline: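 Human colonic biopsies from routine colonoscopy, frozen in OCT, cut at 10 μm. Sections incubated with 5 μM Cy5.5-labeled peptide in PBS for 10 min at RT, then rabbit anti-EGFR (1:1000) overnight at 4 °C and AF488 goat anti-rabbit (1:500) 1 h at RT. Sections fixed in 4% PFA and mounted with DAPI; confocal imaging at 20×. Mean intensity taken from three 30×30 μm² boxes within surface epithelium per specimen. Histology reviewed by GI pathologist.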

[9] = tested on: HT29 cells; assay: apparent association time constant, flow cytometry; type: binding, human; conditions: from k, 5 μM QRH*-Cy5.5, 4 °C
Outline: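 HT29 cells detached with PBS-based dissociation buffer; ~10^5 cells incubated with 5 μM Cy5.5-labeled test peptide at 4 °C for intervals from 0 to 20 min. Cells washed in cold PBS, fixed in 4% PFA and analysed by flow cytometry. Median fluorescence taken as a ratio to cells without peptide at each time point. Rate constant k fitted to y(t)=Imax[1−exp(−kt)]. Six independent experiments.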

[10] = tested on: dysplastic crypts in polyps; assay: binding to dysplastic crypts in mouse polyp specimens, immunofluorescence; conditions: optimal cutting temperature-embedded mouse specimens
Outline: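 Mouse polypoid dysplasia frozen in OCT and cut at 10 μm. Sections stained with goat anti-mouse anti-EGFR (1:1000) plus AF488-labeled secondary antibody, washed in PBS, fixed in 4% PFA for 10 min and mounted with DAPI. Confocal microscopy used; adjacent sections stained with H&E.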

[11] = tested on: human dysplastic colorectal polyps; conditions: FITC-labeled, confocal endomicroscopy; cited from earlier work
[12] = target: Epidermal growth factor receptor (EGFR) (human (endogenous in HT29, SW480, SW620), UniProt P00533 25-1210); assay: immunostaining of cells or tissue
[13] = NIR endoscopy, topical 100 μM, 5 min
[14] = anti-log of difference in log-transformed data

| Molecule | intensity siCL vs siEGFR (in words) [1] | binding/intensity in HT29 knockdown cells (siEGFR) [1] | binding to control HT29 cells (siCL) [1] | fluorescence signal from flat lesions [5, 13] | fluorescence signal from polyp [5, 13] | T/B ratio (log2), flat lesions ([5]; topical 100 μM) | T/B ratio (log2), polyps ([5]; topical 100 μM) | peak emission [6] | EGFR phosphorylation / downstream signaling [7] | target-to-background ratio, flat lesions ([5]; topical 100 μM) | target-to-background ratio, polyps ([5]; topical 100 μM) | also measured |
| --- | --- | --- | --- | --- | --- | --- | --- | --- | --- | --- | --- | --- |
| PEHKRRQ [PEH*-Cy5.5] | nonsignificant decrease | minimal binding | minimal binding | Minimal signal | Minimal signal | 0.36±0.47 log2 | 0.62±0.77 log2 | 710 nm | – | – | – | binding to cell surface (HT29) [2]: Minimal binding; binding to cell surface (SW480) [3]: Minimal binding; binding to cell surface (SW620) [4]: Minimal binding |
| QRHKPRE | – | – | – | – | – | – | – | – | No downstream signaling was observed; also recorded: lack of cytoplasmic signaling | 2.7±0.7 | 4.0±1.7 | mean fluorescence intensity, dysplasia compared with normal ([8]; 5 μM, 10 min at RT, dysplasia n=29, normal n=15): 19.4 fold |
| QRHKPRE [QRH*-Cy5.5] | significantly higher intensities for siCL-transfected HT29 cells | Reduced fluorescence intensity | bind strongly to the surface; also recorded: strong binding | Several flat lesions are seen on fluorescence; also recorded: presence of flat lesions | increased intensity from the polyp in a heterogeneous pattern | 1.39±0.34 log2 | 1.90±0.60 log2 | 710 nm | no evidence of either EGFR phosphorylation or downstream phosphorylation of Akt and Erk1/2 | 2.7±0.7 | 4.0±1.7 | time scale for binding [9]: 2.46 min; signal from normal colonic mucosa [5, 13]: minimal background; mean fold difference of T/B ratio QRH*-Cy5.5 vs PEH*-Cy5.5, flat lesions [5, 14]: 2.05; mean fold difference of T/B ratio QRH*-Cy5.5 vs PEH*-Cy5.5, polyps [5, 14]: 2.43; difference in results between QRH*-Cy5.5 and PEH*-Cy5.5 (target-to-background) ([5]; topical 100 μM, 5 min): significant; area under ROC curve (AUC) ([8]; dysplasia vs normal, n=29 and 15): 0.94; binding to dysplastic crypts in polyps [10]: increased fluorescence intensity |
| VRPMPLQ | – | – | – | – | – | – | – | – | – | – | – | detection of dysplastic colorectal polyps [11]: used to detect human dysplastic colorectal polyps in vivo with confocal endomicroscopy |
| B1 | – | – | – | – | – | – | – | – | – | – | – | fold change of fluorescence intensity, siCL- vs. siEGFR-transfected cells [12]: 3.2 fold |

— article PMC4816258 (Clinical and Translational Gastroenterology, 2015)
